Data set [1] deals with T1, Cholesteryl ester transfer protein (Homo sapiens, UniProt P11597).
T1 sequence (P11597 whole entry): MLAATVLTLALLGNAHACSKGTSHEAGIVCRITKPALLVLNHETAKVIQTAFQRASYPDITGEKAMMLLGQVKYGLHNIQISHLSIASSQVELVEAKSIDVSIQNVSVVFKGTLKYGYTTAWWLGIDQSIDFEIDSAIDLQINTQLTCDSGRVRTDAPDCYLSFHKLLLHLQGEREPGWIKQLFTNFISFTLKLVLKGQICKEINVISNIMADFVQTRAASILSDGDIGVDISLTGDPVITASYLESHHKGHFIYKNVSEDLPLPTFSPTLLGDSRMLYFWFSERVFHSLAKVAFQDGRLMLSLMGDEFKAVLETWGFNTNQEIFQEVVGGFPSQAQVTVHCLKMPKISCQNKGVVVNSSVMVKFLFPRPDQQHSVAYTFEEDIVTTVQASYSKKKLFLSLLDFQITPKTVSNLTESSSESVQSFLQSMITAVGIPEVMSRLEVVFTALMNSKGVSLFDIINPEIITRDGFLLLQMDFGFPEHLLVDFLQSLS
In words: Inhibition of human recombinant CETP by fluorescence transfer assay.

Data set [2] can be described thus: Drug concentration in adipose fat of hemizygous human CETP transgenic mouse at 10 mg/kg, po dosed for 5 consecutive days measured on day 21 after cessation of drug treatment. The format is ADME, organism-based, Adipose tissue. More on the design: dose 10 mg/kg, route oral. The following applies: in vivo. The method, boiled down: (§1)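 Male hCETP transgenic mice given oral doses for 5 days in 0.5% hydroxyethylcellulose. Tissues and plasma collected at day 3 and day 21 after the last dose. Fat diluted 6:1 with acetonitrile and homogenized. Analysis by LC/MS/MS on a C18 column with QCs at 4.0−1000 nM, accepted within 30% of target.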

A short description of data set [3]: Drug concentration in adipose fat of hemizygous human CETP transgenic mouse at 10 mg/kg, po dosed for 5 consecutive days measured on day 3 after cessation of drug treatment. On the set-up: dose 10 mg/kg, route oral. The following applies: in vivo. The format is ADME, organism-based, Adipose tissue. An outline of the steps:
as §1

Another data set relates to Liver. In words: Drug concentration in liver of hemizygous human CETP transgenic mouse at 10 mg/kg, po dosed for 5 consecutive days measured on day 3 after cessation of drug treatment. On the set-up: dose 10 mg/kg, route oral. The note with it: in vivo. The format is ADME, organism-based. The method, boiled down: as §1
Data set [4] can be described thus: Drug concentration in testes of hemizygous human CETP transgenic mouse at 10 mg/kg, po dosed for 5 consecutive days measured on day 21 after cessation of drug treatment. The format is ADME, organism-based, Testis. The following applies: in vivo. On the set-up: dose 10 mg/kg, route oral. An outline of the steps: as §1
The test system of a further data set is Mus musculus. In words: Increase in HDL-cholesterol in hemizygous human CETP transgenic mouse at 10 mg/kg, po dosed for 5 consecutive days. Format: functional. The method, boiled down: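 Male hemizygous hCETP or hCETP/hApoB100 transgenic mice, 26−30 weeks, chow-fed. Compound suspended in 0.5% aqueous hydroxyethylcellulose, oral gavage each morning for 5 or 14 days. EDTA blood taken 7 h post-dose (fed for 5-day, after 4 h fast for 14-day) from vena facialis under isoflurane. HDL/LDL cholesterol measured on Cobas Integra 400 Plus. Mean ± SEM, one-way ANOVA with Bonferroni.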

For data set [5], the system named is Plasma. In words: Plasma concentration in hemizygous human CETP transgenic mouse at 10 mg/kg, po dosed for 5 consecutive days measured on day 5 and day 7 post dose. The format is ADME, organism-based. The following applies: in vivo. On the set-up: dose 10 mg/kg, route oral.
Data set [6] in a line: Drug concentration in testes of hemizygous human CETP transgenic mouse at 10 mg/kg, po dosed for 5 consecutive days measured on day 3 after cessation of drug treatment. Format: ADME, organism-based, Testis. More on the design: dose 10 mg/kg, route oral. The following applies: in vivo. The method, boiled down: as §1
In data set [7] the test system is Muscle tissue. In words: Drug concentration in muscle of hemizygous human CETP transgenic mouse at 10 mg/kg, po dosed for 5 consecutive days measured on day 21 after cessation of drug treatment. The format is ADME, organism-based. More on the design: dose 10 mg/kg, route oral. The note with it: in vivo. The method, boiled down:
as §1

Data set [8] is described as follows: Terminal elimination half life in healthy human administered as single oral dose. Format: ADME, organism-based. The following applies: in vivo, read-out: beta t1/2 (converted).
The test system of data set [9] is Plasma. In words: Drug concentration in plasma of hemizygous human CETP transgenic mouse at 10 mg/kg, po dosed for 5 consecutive days measured on day 3 after cessation of drug treatment. More on the design: dose 10 mg/kg, route oral. The note with it: in vivo. Format: ADME, organism-based. The method, boiled down: as §1
The subject of data set [10] is Kidney. In words: Drug concentration in kidney of hemizygous human CETP transgenic mouse at 10 mg/kg, po dosed for 5 consecutive days measured on day 21 after cessation of drug treatment. The note with it: in vivo. On the set-up: dose 10 mg/kg, route oral. The format is ADME, organism-based. An outline of the steps: as §1
For data set [11], the system named is Kidney. In words: Drug concentration in kidney of hemizygous human CETP transgenic mouse at 10 mg/kg, po dosed for 5 consecutive days measured on day 3 after cessation of drug treatment. Format: ADME, organism-based. The following applies: in vivo. On the set-up: dose 10 mg/kg, route oral. An outline of the steps: as §1
Data set [12] relates to Muscle tissue. In words: Drug concentration in muscle of hemizygous human CETP transgenic mouse at 10 mg/kg, po dosed for 5 consecutive days measured on day 3 after cessation of drug treatment. The format is ADME, organism-based. On the set-up: dose 10 mg/kg, route oral. The following applies: in vivo. The method, boiled down:
as §1

For the compound `CC(C)c1nc2c(c3c1[C@@H](c1ccc(F)cc1)OC31CCCC1)[C@@H](O)CC(C)(C)C2`, the IC50 in data set [1] amounted to 0.796 µM.
For the compound `CC(C)c1nc2c(c3c1[C@@H](c1ccccc1)OC31CCCC1)[C@@H](O)CC(C)(C)C2`, the half-inhibitory concentration (IC50) in data set [1] amounted to 4.05 µM.
Turning to `COc1cc(F)c(C(C)C)cc1-c1ccc(C(F)(F)F)cc1CN1C(=O)O[C@H](c2cc(C(F)(F)F)cc(C(F)(F)F)c2)[C@@H]1C` [ANACETRAPIB], the Drug uptake entry (in [2]; in [3]; in the data set with Liver; in data set [4]; in data set [6]; in the data set with Muscle tissue [7]) was “Active” throughout. Besides, the Drug uptake result with Plasma [9], in the data set with Kidney [10], with Kidney [11] and in the data set with Muscle tissue [12] was “Active” in each case. The Activity with Mus musculus turned out to be 50.5%. Moreover, in the data set with Plasma [5], the concentration amounted to 0.507 µM. Further, the half-life in data set [8] is 83 h.
Regarding `CC(C)c1nc2c(c3c1[C@@H](c1ccc(C(F)(F)F)cn1)OC31CCCC1)[C@@H](O)CC(C)(C)C2`, in [1], the concentration for half-maximal inhibition (IC50) amounted to 0.096 µM.
Turning to `CC(C)c1nc2c(c3c1[C@@H](c1ccc(C(F)(F)F)cc1)OC3(C)C)[C@@H](O)CC(C)(C)C2`, the half-inhibitory concentration (IC50) in data set [1] was determined as 0.548 µM.
Regarding `CC(C)c1nc2c(c3c1[C@@H](c1ccc(C(F)(F)F)nc1)OC31CCCC1)[C@@H](O)CC(C)(C)C2`, the IC50 in data set [1] came out at 0.135 µM.
In the case of `Cc1cc(C)c2c(c1)[C@@H](N(Cc1cc(C(F)(F)F)cc(C(F)(F)F)c1)c1nnn(C)n1)CCCN2C[C@H]1CC[C@H](C(=O)O)CC1` [EVACETRAPIB], in data set [8], the half-life was 44 h.
Turning to `CC(C)c1nc2c(c3c1[C@@H](c1ccc(C(F)(F)F)cc1)OC31CCCC1)[C@@H](O)CC(C)(C)C2`, the IC50 in data set [1] turned out to be 0.051 µM.
Regarding `CC(C)c1nc2c(c3c1[C@H](c1ccc(C(F)(F)F)cc1)OC31CCOCC1)[C@H](O)CC(C)(C)C2`, in [1], the half-inhibitory concentration (IC50) turned out to be 0.576 µM.
Regarding `CCOC(=O)N1c2ccc(C(F)(F)F)cc2[C@@H](N(Cc2cc(C(F)(F)F)cc(C(F)(F)F)c2)C(=O)OC)C[C@H]1CC` [TORCETRAPIB], in [8], the half-life was 221 h.
In the case of `CC(C)c1nc2c(c3c1[C@@H](c1ccc(C(C)(C)C)cc1)OC31CCCC1)[C@@H](O)CC(C)(C)C2`, the IC50 in data set [1] is 0.029 µM.

By IC50 is commonly meant the concentration that gives 50% inhibition.
